Data: ChEMBL document CHEMBL1124248, “Preparation and antischistosomal and antitumor activity of hycanthone and some of its congeners. Evidence for the mode of action of hycanthone” (1988)

Experiments:
Nucleic Acid [1] = experiment: In vitro binding of [3H]HNMC to calf thymus DNA after precipitation with alcohol and TCA was measured after 2 hours; format: nucleic-acid assay; details: Bos taurus
Procedure, shortened: (§1)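 0.02 µCi of 3H-labelled drug was added to 50 µg calf thymus DNA in 20 µL of 0.1 M citrate-phosphate buffer, pH 7. Incubated 1.5 h at 37 °C in the dark, diluted to 0.1 mL saline and dialyzed against saline at 4 °C for up to 4 days. Duplicate 10 µL samples taken from inside the bags at intervals were counted directly, or after TCA precipitation.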

[2] = Total radioactivity of [3H]HNMC was evaluated after 2 hr; format: functional
Procedure, shortened: (§2)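 3H-labelled drug (0.02 µCi) was mixed with 50 µg calf thymus DNA in 0.1 M citrate-phosphate buffer, pH 7, and incubated in the dark for 1.5 h at 37 °C. The mix was diluted in saline and dialysed against saline at 4 °C. Duplicate samples drawn from inside the bags at intervals up to 4 days were counted directly.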

HeLa [3] = experiment: Incorporation of 2*10e-6 M [3H]uridine in HeLa cells in presence of HNMC measured as TCA precipitable radioactivity compared with non treated controls; format: functional, cell-based; details: Homo sapiens
Procedure, shortened: (§3)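 HeLa cells (10^6 per duplicate tube) were incubated 1 h with drug. [3H]uridine was then added and incubation continued 1 h with drug present. Cells were washed with cold saline and precipitated with 10% TCA. Precipitates were collected on glass filters, TCA-washed and counted. Values are % TCA-precipitable radioactivity versus untreated controls.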

HeLa [4] = experiment: Incorporation of 2*10e-5 M [3H]uridine in HeLa cells in absence of HNMC measured as TCA precipitable radioactivity compared with non treated controls; format: functional, cell-based; details: Homo sapiens
Procedure, shortened: (§4)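 HeLa cells (10^6 per duplicate tube) were exposed to drug for 1 h, washed three times with medium, then held 2 h in drug-free medium. [3H]uridine was added for 1 h. Cells were precipitated with 10% TCA, and precipitates were filter-collected and counted. Values are % TCA-precipitable radioactivity versus untreated controls.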

HeLa [5] = experiment: Incorporation of 2*10e-6 M [3H]uridine in HeLa cells in absence of HNMC measured as TCA precipitable radioactivity compared with non treated controls; format: functional, cell-based; details: Homo sapiens; procedure, shortened: as §4
HeLa [6] = experiment: Binding of 1x 10e-4 M [3H]HNMC to HeLa DNA; format: functional, Homo sapiens
Procedure, shortened: (§5)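 HeLa cells exposed 1 h to [3H]-labelled drug, washed three times with saline, then held 30 min at 37 °C in drug-free medium. After a 2 h digestion at 37 °C, crude DNA was ethanol-precipitated, purified on a CsCl density gradient, dialyzed and reprecipitated. DNA was quantified by A260. An aliquot was treated with DNase, and DNase-sensitive radioactivity was expressed as drug molecules per base pair.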

Nucleic Acid [7] = experiment: In vitro binding of [3H]HNMC to calf thymus DNA was measured after 3 days; format: nucleic-acid assay; details: Bos taurus; procedure, shortened: as §1
[8] = (§6) Total radioactivity of [3H]HNMC was evaluated after 3 days; format: functional; procedure, shortened: as §2
Mus musculus [9] = experiment: In vivo antitumor activity against p-388 lymphocytic leukemia in mice at 6.25 mg/kg; format: functional
Procedure, shortened: (§7)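 Murine P388 lymphocytic leukemia model tested by the National Cancer Institute. Compound given once daily for 9 days; activity expressed as T/C.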

Nucleic Acid [10] = experiment: In vitro binding of [3H]HNMC to calf thymus DNA was measured after 1 day; format: nucleic-acid assay; details: Bos taurus; procedure, shortened: as §1
Schistosoma mansoni [11] = experiment: Incorporation of 1.2 M*10e6 [3H]uridine in hycanthone(HC) sensitive Schistosoma mansoni; format: functional
Nucleic Acid [12] = experiment: In vitro binding of [3H]HNMC to calf thymus DNA after precipitation with alcohol and TCA was measured after 4 day; format: nucleic-acid assay; details: Bos taurus; procedure, shortened: as §1
Schistosoma mansoni [13] = experiment: Incorporation of 6M *10e6 [3H]uridine in hycanthone(HC) resistant Schistosoma mansoni; format: functional
Procedure, shortened: (§8)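 Adult HC-resistant S. mansoni were treated in vitro, and [3H]uridine incorporation by the worms was measured. Values are % of control. Concentrations are given in M × 10^6.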

HeLa [14] = experiment: Binding of 1x 10e-5 M [3H]HNMC to HeLa DNA; format: functional, Homo sapiens; procedure, shortened: as §5
Nucleic Acid [15] = experiment: In vitro binding of [3H]HNMC to calf thymus DNA; format: nucleic-acid assay; details: Bos taurus; procedure, shortened: as §1
Schistosoma mansoni [16] = experiment: Incorporation of 6M *10e6 [3H]-uridine in hycanthone(HC) sensitive Schistosoma mansoni; format: functional
Nucleic Acid [17] = experiment: In vitro binding of [3H]HNMC to calf thymus DNA after precipitation with alcohol and TCA was measured; format: nucleic-acid assay; details: Bos taurus; procedure, shortened: as §1
Nucleic Acid [18] = experiment: In vitro binding of [3H]HNMC to calf thymus DNA after precipitation with alcohol and TCA was measured after 3 days; format: nucleic-acid assay; details: Bos taurus; procedure, shortened: as §1
HeLa [19] = experiment: Incorporation of 10e-5 M [3H]uridine in HeLa cells in presence of HNMC measured as TCA precipitable radioactivity compared with non treated controls; format: functional, cell-based; details: Homo sapiens; procedure, shortened: as §3
HeLa [20] = experiment: Binding of 5x 10e-4 M [3H]HNMC to HeLa DNA; format: functional, Homo sapiens; procedure, shortened: as §5
HeLa [21] = experiment: Incorporation of 10e-5 M [3H]uridine in HeLa cells in absence of HNMC measured as TCA precipitable radioactivity compared with non treated controls; format: functional, cell-based; details: Homo sapiens; procedure, shortened: as §4
[22] = as §6; format: functional; procedure, shortened: as §2; remark: listed apart in the source
[23] = (§9) Total radioactivity of [3H]HNMC was evaluated after 1 day; format: functional; procedure, shortened: as §2
HeLa [24] = experiment: Incorporation of 2*10e-5 M [3H]uridine in HeLa cells in presence of HNMC measured as TCA precipitable radioactivity compared with non treated controls; format: functional, cell-based; details: Homo sapiens; procedure, shortened: as §3
Nucleic Acid [25] = experiment: In vitro binding of [3H]HNMC to calf thymus DNA was measured after 2 days; format: nucleic-acid assay; details: Bos taurus; procedure, shortened: as §1
Nucleic Acid [26] = experiment: In vitro binding of [3H]HNMC to calf thymus DNA after precipitation with alcohol and TCA was measured after 2 day; format: nucleic-acid assay; details: Bos taurus; procedure, shortened: as §1
Mus musculus [27] = experiment: In vivo antitumor activity against p-388 lymphocytic leukemia in mice at 12.5 mg/kg; Toxic; format: functional, organism-based; parameters: dose 12.5 mg/kg; procedure, shortened: as §7
Nucleic Acid [28] = experiment: In vitro binding of [3H]HNMC to calf thymus DNA was measured after 4 day; format: nucleic-acid assay; details: Bos taurus; procedure, shortened: as §1
[29] = Total radioactivity of [3H]HNMC was evaluated after 2 hours; format: functional; procedure, shortened: as §2
Schistosoma mansoni [30] = experiment: Day 50% survival of worms in culture of HC resistant Schistosoma mansoni; format: functional
Procedure, shortened: (§10)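 Adult HC-resistant S. mansoni were exposed in vitro and kept in culture. The value is the day by which 50% of worms were dead. Cultures were ended at different times in different experiments. Concentrations are given in M × 10^6.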

Mus musculus [31] = experiment: In vivo antitumor activity against p-388 lymphocytic leukemia in mice at 3.13 mg/kg; format: functional; procedure, shortened: as §7
Schistosoma mansoni [32] = experiment: Day 50% survival of worms in culture of HC sensitive Schistosoma mansoni; format: functional
Nucleic Acid [33] = experiment: In vitro binding of [3H]HNMC to calf thymus DNA was measured after 2 hours; format: nucleic-acid assay; details: Bos taurus; procedure, shortened: as §1
Schistosoma mansoni [34] = experiment: Incorporation of 1.2 M *10e6 [3H]uridine in hycanthone(HC) resistant Schistosoma mansoni; format: functional; procedure, shortened: as §8
[35] = as §9; format: functional; procedure, shortened: as §2; remark: listed apart in the source
Nucleic Acid [36] = experiment: In vitro binding of [3H]HNMC to calf thymus DNA after precipitation with alcohol and TCA was measured after 1 day; format: nucleic-acid assay; details: Bos taurus; procedure, shortened: as §1
Schistosoma mansoni [37] = experiment: Incorporation of 1.3 *10e6 M [3H]uridine in hycanthone(HC) resistant Schistosoma mansoni; format: functional; procedure, shortened: as §8
Schistosoma mansoni [38] = experiment: Incorporation of 1.3 *10e6 M [3H]uridine in hycanthone(HC) sensitive Schistosoma mansoni; format: functional
Schistosoma mansoni [39] = experiment: Day 50% survival of worms in culture of HC resistant Schistosoma mansoni at 5.2*10e6M; format: functional; procedure, shortened: as §10
Schistosoma mansoni [40] = experiment: Incorporation of 5.2*10e6M [3H]uridine in hycanthone(HC) resistant Schistosoma mansoni; format: functional; procedure, shortened: as §8
Schistosoma mansoni [41] = experiment: Incorporation of 5.2*10e6M [3H]-uridine in hycanthone(HC) sensitive Schistosoma mansoni; format: functional
Schistosoma mansoni [42] = experiment: Incorporation of 2.6 *10e6 M [3H]uridine in hycanthone(HC) sensitive Schistosoma mansoni; format: functional
Schistosoma mansoni [43] = experiment: Day 50% survival of worms in culture of HC resistant Schistosoma mansoni at 1.3 *10e6 M; format: functional; procedure, shortened: as §10
Schistosoma mansoni [44] = experiment: Incorporation of 2.6 *10e6 M [3H]uridine in hycanthone(HC) resistant Schistosoma mansoni; format: functional; procedure, shortened: as §8
Schistosoma mansoni [45] = experiment: Day 50% survival of worms in culture of HC sensitive Schistosoma mansoni at 1.3 *10e6 M; format: functional

CCN(CC)CCNc1ccc(COC(=O)NC)c2sc3ccccc3c(=O)c12
Radioactivity (Nucleic Acid [1]): 12300 c.p.m. | Radioactivity [2]: 27500 c.p.m. | Radioactivity (HeLa [3]): 57% | Radioactivity (HeLa [4]): 2% | Radioactivity (HeLa [5]): 24% | Drug mol/base pair (HeLa [6]): 0.00105 | Radioactivity (Nucleic Acid [7]): 16000 c.p.m. | Radioactivity [8]: 100 c.p.m. | T/C (Mus musculus [9]): 166% | Radioactivity (Nucleic Acid [10]): 15000 c.p.m. | Control (Schistosoma mansoni [11]): 21% | Radioactivity (Nucleic Acid [12]): 5100 c.p.m. | Control (Schistosoma mansoni [13]): 11% | Drug mol/base pair (HeLa [14]): 8.4e-05 | Radioactivity (Nucleic Acid [15]): 134000 c.p.m. | Control (Schistosoma mansoni [16]): 3% | Radioactivity (Nucleic Acid [17]): 11500 c.p.m. | Radioactivity (Nucleic Acid [18]): 6900 c.p.m. | Radioactivity (HeLa [19]): 11% | Drug mol/base pair (HeLa [20]): 0.000203 | Radioactivity (HeLa [21]): 4% | Radioactivity [22]: 1350 c.p.m. | Radioactivity [23]: 1750 c.p.m. | Radioactivity (HeLa [24]): 6% | Radioactivity (Nucleic Acid [25]): 14800 c.p.m. | Radioactivity (Nucleic Acid [26]): 8000 c.p.m. | T/C (Mus musculus [27]): Toxic | Radioactivity (Nucleic Acid [28]): 15000 c.p.m. | Radioactivity [29]: 27500 c.p.m. | Effect (Schistosoma mansoni [30]): 8 days | T/C (Mus musculus [31]): 132% | Effect (Schistosoma mansoni [32]): 9 days | Radioactivity (Nucleic Acid [33]): 52000 c.p.m. | Control (Schistosoma mansoni [34]): 39% | Radioactivity [35]: 150 c.p.m. | Radioactivity (Nucleic Acid [36]): 9500 c.p.m.

CN(C)CCNc1ccc(CO)c2sc3ccc(O)cc3c(=O)c12
Control (Schistosoma mansoni [37]): 96% | Control (Schistosoma mansoni [38]): 43% | Effect (Schistosoma mansoni [39]): >12 days | Control (Schistosoma mansoni [40]): 91% | Control (Schistosoma mansoni [41]): 23% | Control (Schistosoma mansoni [42]): 20% | Effect (Schistosoma mansoni [43]): >12 days | Control (Schistosoma mansoni [44]): 108% | Effect (Schistosoma mansoni [45]): 9 days
